Measurements as given in ChEMBL document CHEMBL1156627, “Ring expanded nucleoside analogues inhibit RNA helicase and intracellular human immunodeficiency virus type 1 replication” (J Med Chem, 2008).
Calls of active or inactive are those of the source. No cut-off for these calls is given here.

How the values were obtained:
[1] = test system: Human immunodeficiency virus 1; test: Inhibition of HIV1 replication in human MT4 cells assessed as reduction in reverse transcriptase production at 10 uM; type: functional, organism-based
In short: (§1)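 MT4 cells (4 × 10^6, RPMI + 10% FBS) infected with 20,000 RT counts of NL4-3 (HeLa-transfection stock); compound added 4 hrs post-infection. Half the medium replaced every 2 days with drug-containing medium; supernatants collected every 2 days up to day 8 and assayed for RT activity (also p24 ELISA). Three independent experiments.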

[2] = target: ATP-dependent RNA helicase DDX3X (Homo sapiens) (UniProt O00571); test: Inhibition of ATP dependent RNA unwinding activity of human RNA helicase DDX3
In short: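 Partially double-stranded RNA: 120-nt T3 transcript from KpnI-cut pBluescript hybridized (95 °C, 20 min) to complementary [α-32P]UTP-labelled T7 transcript from EcoRI-cut vector. Products resolved on 10% polyacrylamide gel, phosphorimaging.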

[3] = test system: Human immunodeficiency virus 1; test: Inhibition of HIV1 replication in human MT4 cells assessed as reduction in reverse transcriptase at 25 uM after 8 days by Western blotting; type: functional, organism-based; in short: as §1
[4] = test system: Human immunodeficiency virus 1; test: Inhibition of HIV1 replication in human MT4 cells assessed as p24 capsid protein level at 25 uM after 8 days by ELISA; type: functional, organism-based
In short: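 NL4-3 virus stock made by HeLa transfection, titred by RT assay. 4 × 10^6 MT4 cells (RPMI, 10% FBS) infected with 20,000 RT counts; compound added 4 hrs post infection. Half the medium replaced every 2 days with fresh medium holding the same compound level. Supernatants taken every 2 days over 8 days for p24 ELISA. Three repeats.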

[5] = test system: Human immunodeficiency virus 1; test: Antiviral activity against HIV1 transfected in human HeLa cells assessed as reduction of p55 viral protein synthesis at 25 uM; type: functional, organism-based
In short: (§2)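 HeLa cells transfected with 2µg pNL4-3 proviral clone; compound 25 µM added 3 hrs post-transfection. Lysates prepared 24 hrs later; viral proteins detected by Western blotting with anti-HIV-1 patient IgG (hyperimmune patient serum).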

[6] = test system: Human immunodeficiency virus 1; test: Antiviral activity against HIV1 transfected in human HeLa cells assessed as reduction of p24 viral protein synthesis at 25 uM; type: functional, organism-based; in short: as §2
[7] = test system: Human immunodeficiency virus 1; test: Inhibition of macrophage tropic HIV1 AD8 replication in monocyte-derived macrophages assessed as reduction in reverse transcriptase at 25 uM after 5 days by Western blotting; type: functional, organism-based
In short: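 Monocyte-derived macrophages from elutriated blood monocytes cultured 5–7 days in RPMI-1640 with 10% pooled human AB serum and M-CSF, then infected with 10^5 RT counts of M-tropic HIV-1 AD8 and treated with compound. Supernatants collected every 3 days for RT activity and p24 ELISA; three repeats.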

[8] = test system: Human immunodeficiency virus 1; test: Inhibition of macrophage tropic HIV1 AD8 replication in monocyte-derived macrophages p24 capsid protein level at 25 uM after 5 days by ELISA; type: functional, organism-based
In short: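 Elutriated blood monocytes cultured 5–7 days in RPMI-1640 with 10% pooled human AB serum and M-CSF to give macrophages. Infected on day 5 with 100,000 RT counts of HIV-1 AD8 (stock from HeLa transfection) and treated with compound. Supernatants collected every 3 days for p24 ELISA. Three repeats.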

Mus musculus = test: Toxicity in BALB/c mouse assessed as tissue necrosis at 0.2 to 200 uM, ip administered […] relative to control; type: organism-based; settings: in vivo, 840 h
In short: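 BALB/c mice, 8–10 weeks old, groups of 4, injected intraperitoneally twice weekly for 4 weeks with boluses calculated to give body distributions of 0.2, 2, 20 and 200 µM. Controls received saline or DMSO. Mice monitored 5 weeks in total, tail-vein blood weekly, then necropsy and multi-organ histology.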

MT4 = test: Cytotoxicity against human MT4 cells at 1 to 100 uM after 6 days by colorimetric assay relative to control; type: cell-based; settings: mt4, 144 h
In short: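 MT4 cells (4 × 10^6 in 2 ml, RPMI + 10% FBS) incubated with 1, 10 or 100 µM compound over 6 days; half the medium replaced every 2 days with fresh drug-containing medium. At each harvest 100 µl suspension incubated 2 hrs with WST-8, absorbance at 450 nm, compared with untreated cells.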

Sequence of ATP-dependent RNA helicase DDX3X (Homo sapiens) (O00571 2-662 limits assumed): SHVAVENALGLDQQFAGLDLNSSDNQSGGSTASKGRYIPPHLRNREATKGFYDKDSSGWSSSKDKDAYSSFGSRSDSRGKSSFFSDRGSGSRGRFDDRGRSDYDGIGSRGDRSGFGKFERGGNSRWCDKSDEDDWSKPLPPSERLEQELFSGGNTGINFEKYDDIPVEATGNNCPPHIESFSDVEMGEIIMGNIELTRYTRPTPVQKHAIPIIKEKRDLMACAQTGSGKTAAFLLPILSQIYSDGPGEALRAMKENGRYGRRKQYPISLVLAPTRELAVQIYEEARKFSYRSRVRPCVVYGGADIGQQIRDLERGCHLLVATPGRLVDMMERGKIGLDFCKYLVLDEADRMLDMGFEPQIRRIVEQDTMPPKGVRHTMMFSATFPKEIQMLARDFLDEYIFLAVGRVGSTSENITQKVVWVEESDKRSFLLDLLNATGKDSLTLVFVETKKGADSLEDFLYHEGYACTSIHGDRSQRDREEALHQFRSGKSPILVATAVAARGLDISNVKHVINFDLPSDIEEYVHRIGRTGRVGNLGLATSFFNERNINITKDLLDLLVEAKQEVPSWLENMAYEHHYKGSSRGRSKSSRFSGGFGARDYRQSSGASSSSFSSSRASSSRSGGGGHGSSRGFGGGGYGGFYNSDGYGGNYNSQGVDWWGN

Which Activity [1] does the source give for `CCCCCCCCCCCCCCCCCCNc1nc(=O)c2c(ncn2[C@@H]2C[C@@H](O)[C@H](CO)O2)c(=O)[nH]1` here?
Its Activity is “Active”.

What about the Activity [2] of the same compound?
The Activity was “Active”.

What about the Activity [3] of the same compound?
Its Activity is “Active”.

And the Activity [4]?
Its Activity is “Active”.

What about the Activity [5] of the same compound?
The Activity was “Active”.

What about the Activity [6] of the same compound?
The Activity was “Active”.

What about the Activity [7] of the same compound?
The Activity was “Active”.

What about the Activity [8] of the same compound?
Its Activity is “Active”.

And the Activity (Mus musculus)?
Its Activity is “Non-toxic”.

And the Activity (MT4)?
The Activity was “Non-toxic”.

`CCCCCCCCCCCCCCCCCCNc1nc(=O)c2ncn([C@@H]3O[C@H](CO)[C@@H](O)[C@H]3O)c2c(=O)[nH]1` was tested. Which Activity [1] did it give?
The Activity was “Active”.

And the Activity [2]?
Its Activity is “Active”.

What about the Activity [3] of the same compound?
The Activity was “Active”.

What about the Activity [4] of the same compound?
Its Activity is “Active”.

What about the Activity [5] of the same compound?
Its Activity is “Active”.

What about the Activity [6] of the same compound?
Its Activity is “Active”.

What about the Activity [7] of the same compound?
Its Activity is “Active”.

And the Activity [8]?
The Activity was “Active”.

And the Activity (Mus musculus)?
Its Activity is “Non-toxic”.

What about the Activity (MT4) of the same compound?
Its Activity is “Non-toxic”.
